NTR1 ag = activates human neurotensin receptor 1; activation, % at 20 µM; AID 493036; 0.17% of 330,000 active; NTR1-U2OS beta-arrestin-GFP spot imaging, agonist mode;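 active = activation at or above 40% of the spot to cytoplasm intensity ratio, with at least 20 cells analyzed; inconclusive = wells under 20 cells, flagged as cytotoxic or low count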;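 note: 0% = DMSO without peptide and 100% = 100 nM NTR1 peptide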
Target sequence (P30989 whole entry, looked up): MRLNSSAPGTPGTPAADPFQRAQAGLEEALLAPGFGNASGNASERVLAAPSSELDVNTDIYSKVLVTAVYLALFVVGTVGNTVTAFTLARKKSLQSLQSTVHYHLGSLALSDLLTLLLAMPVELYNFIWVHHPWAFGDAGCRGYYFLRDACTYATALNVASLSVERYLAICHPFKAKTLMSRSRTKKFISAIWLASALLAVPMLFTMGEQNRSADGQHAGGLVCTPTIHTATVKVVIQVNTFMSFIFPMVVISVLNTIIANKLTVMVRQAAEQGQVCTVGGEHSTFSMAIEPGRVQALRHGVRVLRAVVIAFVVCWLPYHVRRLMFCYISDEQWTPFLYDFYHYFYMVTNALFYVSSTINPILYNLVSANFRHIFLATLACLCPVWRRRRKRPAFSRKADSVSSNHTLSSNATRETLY
MC4R antagonist = blocks human MC4R cAMP signaling. P32245. MC4R-expressing cells, MTII-stimulated cAMP, LANCE TR-FRET. inhibition, % at 6.5 µM. 0.48% of 360,000 active;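 active = inhibition above its plate's cutoff, the mean of tested wells on that plate plus 3 SD, cut at about 29% in these data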;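 note: 0% = Melanotan II alone and 100% = Melanotan II plus saturating MCL0020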
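system = U2OS cells with stable human MC4R expression | also added = Melanotan II challenge after compound preincubation | dosing = one concentration, 6.5 µM nominal | incubation = compound 30 min, challenge 1 h, detection 1 h | measured by = TR-FRET with Eu-cAMP and labeled anti-cAMP, 671 nm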
MC4R ag barr = human MC4R agonism via beta-arrestin | AID 540308 | P32245 | 0.98% of 360,000 active | U2OS MC4R beta-arrestin complementation, luminescence; percent of melanotan II response, DMSO zero | activation, % at 8.9 µM;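 active = activation above a per-plate cutoff, the mean activation of sample wells on that plate plus 3 SD, cut at about 8% in these data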
HGIII-sPLA2 inh = Inhibits HGIII-sPLA2 liposome hydrolysis, primary screen; Q9NZ20; QFRET BODIPY PC-A2 liposome hydrolysis, fluorescence; inhibition, % at 12.2 µM; 0.56% of 370,000 active; AID 743126;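 active = inhibition above mean plus 3 SD of compounds lying within the high and low control bounds, cut at about 19% in these data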;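 note: 0% = median of test compound wells and 100% = no enzyme DMSO wells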
Granule exo inh = blocks lytic granule exocytosis | inhibition, % at 10 µM | TALL-104 LAMP-1 surface exposure, flow cytometry; cells stimulated with thapsigargin and PMA | 0.66% of 360,000 active;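 active = inhibition above about 55%, limit read from the data; inconclusive = no clear call, values can overlap the other calls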
A1 inh = inhibitors of the anti-apoptotic protein A1, read as caspase activation | MEF A1-2A-BIM cells, Caspase-Glo 3/7 luminescence, 3 h; percent of clofoctol response, vehicle zero | caspase activation, % (no concentration beside the values) | 0.066% of 330,000 active | AID 2462;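 active = over half of replicate activation scores above 10%, or exactly half above 10 with the replicate mean above 10; inconclusive = replicate mean below 10 yet half the replicates above 10; inactive = over half of replicates below 10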
* = called active by the depositor; u = inconclusive; x = not tested or not shown. Only some compounds are listed: those with a hit (about 2.5% of all), similar ones and a draw of the others.

SMILES	NTR1 ag	MC4R antagonist	MC4R ag barr	HGIII-sPLA2 inh	Granule exo inh	A1 inh
Oc1cccc2ccc(Nc3ccccn3)nc12	2.1	3.4	8.7*	-3.3	0.3	0.0
COC(=O)[C@]12C[C@H](CC(=O)N3CCCCC3)C(=O)N(Cc3ccco3)C1=C[C@H](C(C)(C)C)O[C@@H]2C	x	x	x	-6.8	x	x
CN(C)CCCNS(=O)(=O)c1ccc(NC2CCCCCC2)c([N+](=O)[O-])c1	2.5	6.0	-1.2	-26.2	60.1*	0.1
CC(C)CNc1ccc2c(c1)OC[C@@H](CC(C)C)NS2(=O)=O	x	x	x	-1.8	x	x
O=C(NCc1ccc(F)cc1)C1CCN(S(=O)(=O)c2ccc(Cl)cc2)CC1	2.6	-1.1	0.5	3.1	-3.8	0.2
O=C(COC(=O)/C=C/c1ccccc1Cl)NC(=O)NCc1ccccc1	0.8	-1.9	8.4*	9.3	3.6	0.4
O=C1CSc2ccc(S(=O)(=O)N3CCN(c4ccccc4)CC3)cc2N1	4.2	0.3	1.4	-3.4	-0.1	-0.4
CC1CCc2nc(NC(=O)CN3CCN(Cc4ccc5c(c4)OCO5)CC3)sc2C1 (stereo not given)	2.8	19.5	9.3*	-15.3	3.0	0.3
O=[N+]([O-])c1c(Nc2ccccc2O)ccc2nonc12	0.2	7.2	-2.8	-7.7	-0.4	-0.8
COCCCNCCCOc1ccc(Cl)cc1C(C)(C)C	-2.6	-2.3	10.1*	-9.2	3.7	0.7
C/C(=N\NC(=S)NCc1ccccc1)c1cccc(Br)c1	4.7	5.5	1.1	7.9	7.2	0.5
Cc1cc(Cl)ccc1NNC(N)=S	2.8	0.4	0.2	14.8	62.1*	1.2
O=C(CSc1nnnn1-c1ccccc1)Nc1ccc(Cl)cc1	-0.3	3.0	7.5	-13.6	-1.2	0.7
COc1ccccc1-n1c([S-])c(C(=O)Nc2ccccc2C(F)(F)F)[n+]2ccc(C(=O)NCCO)cc12	2.2	3.3	-1.8	-0.9	63.3*	-0.1
Cc1cc(NC(=O)CSc2nnc(-c3c[nH]c4ccccc34)n2-c2ccc(Cl)cc2)no1	1.9	6.5	12.5*	-4.9	-2.3	-1.2
CCn1c(-c2cccnc2)n[nH]c1=S	0.4	-2.3	1.1	5.3	1.8	0.7
OCCN1CCN(C2Cc3cc(Cl)ccc3Sc3ccc(Cl)cc32)CC1 (stereo not given) (tested in a mixture with another compound)	9.8	2.3	9.3*	x	17.6	-0.5
COc1ccc(S[C@]2(C(=O)N3CCCC3)CC(=O)N(C(=O)CCc3ccccc3)[C@@H]2c2ccc(OC)cc2)cc1	x	x	x	-3.6	x	x
COc1ccccc1C(=O)NC(=S)/C=C1/N(C)c2ccccc2C1(C)C	7.9	2.3	-2.0	20.1*	2.4	1.4
C=CCc1cccc2cc(C(=O)OCC(=O)c3ccccc3)c(=O)oc12	0.3	5.7	9.5*	-5.5	-9.7	0.1
COc1ccccc1NC(=O)c1cc2c(CO)cnc(C)c2oc1=Nc1ccccc1	19.7	9.6	-0.4	8.6	80.6*	0.3
CC(C)Oc1cccc(C(=O)C2CCCN(S(C)(=O)=O)C2)c1 (stereo not given)	1.4	28.5*	0.9	6.0	-4.6	2.5
Cc1ccccc1OCC(O)CN1CCN(c2ccc(Cl)cc2)CC1 (stereo not given)	2.5	7.5	8.2*	-2.1	-9.2	-1.4
O=C(NCCc1ccccc1)OCc1cn(Cc2ccc(F)c(F)c2)nn1	x	x	x	2.8	x	x
COc1cccc([C@H]2NC(=O)C/C=C/[C@@H](C)[C@@H](c3cccc(OC)c3)NC(=O)C/C=C/[C@H]2C)c1	x	x	x	14.2	x	x
Cc1ccc(-c2csc(NC(=O)c3ccc(-c4ccccc4)cc3)n2)o1	1.3	0.5	3.1	x	47.5	1.5
Cc1ccc(Cl)cc1Nc1nc(-c2sc(NC(=O)c3ccco3)nc2C)cs1	-0.8	16.5	-0.3	-0.4	-2.6	-0.4
COc1cc(/C=C2\SC(=Nc3ccccc3)N(Cc3ccco3)C2=O)ccc1OC(C)C(=O)O (stereo not given)	1.3	8.4	-1.4	-31.1	-0.8	0.1

High-throughput results (PubChem)
